Results: paper PMC11406440 (Food and chemical toxicology : an international journal …, 2024)

Legend:
spleen cells = test: Spleen immune phenotyping by flow cytometry; type: in vivo, B6C3F1 mice; settings: 5% PFHxS, 28 days; mean ± SE
Summary of the method: (§1)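 Female B6C3F1 mice (5/group) received 25 μl/ear of acetone vehicle or 1.25, 2.5 or 5% w/v test compound on the dorsal surface of each ear, once daily for 28 days. They were euthanized about 24 h later. Single-cell suspensions were made from both auricular dLNs, half a spleen or one ear pinna. Cells were Fc-blocked (anti-CD16/32), stained with surface antibody cocktails and acquired on an LSR II, with FMO gating controls.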

B6C3F1 mice = test: Serum chemistries after 28-day dermal exposure; type: in vivo; settings: 28 days
Summary of the method: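 After 28 daily ear applications (25 μl/ear; acetone or 1.25, 2.5, 5% w/v), blood was taken by cardiac puncture about 24 h post-dose. Serum was separated by centrifugation and frozen at −20 °C, then run on a Catalyst DX chemistry analyzer for ALKP, BUN, glucose, cholesterol and ALT. There were 4–5 mice/group, with one-way ANOVA and Dunnett's post-test versus vehicle.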

mice = settings: 7 days of 10 mg/kg oral exposure; ref Das et al., 2017; cited from earlier work
Deer mice = settings: oral gavage for 28-days, 7 and 14 mg/kg/d; ref Narizzano et al., 2023; cited from earlier work
ear pinna cells = test: Skin; type: in vivo, B6C3F1 mice; settings: 28 days; for Skin CD4+ frequency / Skin CD4+ number / Skin CD8+ frequency / Skin CD8+ number / Skin CD11b + DCs frequency / Skin CD11b + DCs number / Skin CD11b- DCs frequency / Skin CD11b- DCs number / Skin CD45+ frequency / Skin CD45+ number / Skin Cellularity / Skin Eosinophils frequency / Skin Eosinophils number / Skin NK frequency / Skin NK number / Skin Neutrophils frequency / Skin Neutrophils number: mean ± SE
Summary of the method: as §1

With `O=S(=O)(O)C(F)(F)C(F)(F)C(F)(F)C(F)(F)C(F)(F)C(F)(F)F` [PFHxS, Perfluorohexane sulfonic acid] the “Spleen Neutrophils frequency” value (spleen cells) was 2.51 ± 0.34 %, the “Spleen Neutrophils number” value (spleen cells) was 9.14 ± 1.54 x 10^5 and the “Serum ALT fold increase” value (B6C3F1 mice; 1.25% PFHxS dermal) was 3.66 fold. The “Serum ALKP fold increase” value (B6C3F1 mice; 2.5% PFHxS dermal) was 2.11 fold, the “Serum ALT fold increase” value (B6C3F1 mice; 2.5% PFHxS dermal) was 2.9 fold and the “Serum BUN change” value (B6C3F1 mice; 2.5 and 5% PFHxS dermal) was “decreased”. For the same compound, the Serum cholesterol change (B6C3F1 mice; 2.5 and 5% PFHxS dermal) was “decreased”, the “Serum ALKP fold increase” value (B6C3F1 mice; 5% PFHxS dermal) was 2.61 fold and the “Serum ALKP increase” value (B6C3F1 mice; 5% PFHxS dermal) was 161%. For the same compound, the “Serum ALT fold increase” value (B6C3F1 mice; 5% PFHxS dermal) was 4.6 fold, the “Serum ALT increase” value (B6C3F1 mice; 5% PFHxS dermal) was 360% and the Serum cholesterol decrease (B6C3F1 mice; 5% PFHxS dermal) was 43%. The Serum glucose decrease (B6C3F1 mice; 5% PFHxS dermal) was 58%, the “Serum urea nitrogen (BUN) decrease” value (B6C3F1 mice; 5% PFHxS dermal) was 34% and the Serum glucose change (B6C3F1 mice; all three PFHxS concentrations (1.25, 2.5, 5%)) was “decreased”. The “Increase in liver weight” value (mice) was ~ 60%, the PFC formation (Deer mice) was “reduction” and the “Skin CD4+ frequency” value (ear pinna cells; 1.25% PFHxS) was 2.64 ± 0.25%. For the same compound, the “Skin CD4+ number” value (ear pinna cells; 1.25% PFHxS) was 2.31 ± 0.36 x 10^3, the “Skin CD8+ frequency” value (ear pinna cells; 1.25% PFHxS) was 0.36 ± 0.05% and the “Skin CD8+ number” value (ear pinna cells; 1.25% PFHxS) was 3.21 ± 0.60 x 10^2. For the same compound, the “Skin CD11b + DCs frequency” value (ear pinna cells; 1.25% PFHxS) was 0.64 ± 0.03%, the “Skin CD11b + DCs number” value (ear pinna cells; 1.25% PFHxS) was 5.17 ± 0.30 x 10^2 and the “Skin CD11b- DCs frequency” value (ear pinna cells; 1.25% PFHxS) was 1.43 ± 0.18 %. The “Skin CD11b- DCs number” value (ear pinna cells; 1.25% PFHxS) was 12.30 ± 1.74 x 10^2, the “Skin CD45+ frequency” value (ear pinna cells; 1.25% PFHxS) was 8.29 ± 0.74% and the “Skin CD45+ number” value (ear pinna cells; 1.25% PFHxS) was 8.39 ± 0.66 x 10^4. The “Skin Cellularity” value (ear pinna cells; 1.25% PFHxS) was 9.56 ± 0.21 x 10^5, the “Skin Eosinophils frequency” value (ear pinna cells; 1.25% PFHxS) was 1.21 ± 0.20 % and the “Skin Eosinophils number” value (ear pinna cells; 1.25% PFHxS) was 1.00 ± 0.24 x 10^3. For the same compound, the “Skin NK frequency” value (ear pinna cells; 1.25% PFHxS) was 0.97 ± 0.11%, the “Skin NK number” value (ear pinna cells; 1.25% PFHxS) was 8.53 ± 1.49 x 10^2 and the “Skin Neutrophils frequency” value (ear pinna cells; 1.25% PFHxS) was 0.23 ± 0.03%. For the same compound, the “Skin Neutrophils number” value (ear pinna cells; 1.25% PFHxS) was 1.79 ± 0.31 x 10^2, the “Skin CD4+ frequency” value (ear pinna cells; 2.5% PFHxS) was 3.34 ± 0.18 % and the “Skin CD4+ number” value (ear pinna cells; 2.5% PFHxS) was 2.10 ± 0.25 x 10^3. For the same compound, the “Skin CD8+ frequency” value (ear pinna cells; 2.5% PFHxS) was 0.41 ± 0.07 %, the “Skin CD8+ number” value (ear pinna cells; 2.5% PFHxS) was 2.52 ± 0.48 x 10^2 and the “Skin CD11b + DCs frequency” value (ear pinna cells; 2.5% PFHxS) was 0.73 ± 0.08%. The “Skin CD11b + DCs number” value (ear pinna cells; 2.5% PFHxS) was 4.45 ± 0.48 x 10^2, the “Skin CD11b- DCs frequency” value (ear pinna cells; 2.5% PFHxS) was 1.23 ± 0.12 % and the “Skin CD11b- DCs number” value (ear pinna cells; 2.5% PFHxS) was 7.66 ± 1.11 x 10^2. The “Skin CD45+ frequency” value (ear pinna cells; 2.5% PFHxS) was 8.20 ± 0.74%, the “Skin CD45+ number” value (ear pinna cells; 2.5% PFHxS) was 6.35 ± 0.84 x 10^4 and the “Skin Cellularity” value (ear pinna cells; 2.5% PFHxS) was 7.67 ± 0.62 x 10^5. For the same compound, the “Skin Eosinophils frequency” value (ear pinna cells; 2.5% PFHxS) was 1.75 ± 0.12%, the “Skin Eosinophils number” value (ear pinna cells; 2.5% PFHxS) was 1.10 ± 0.15 x 10^3 and the “Skin NK frequency” value (ear pinna cells; 2.5% PFHxS) was 0.78 ± 0.07 %. For the same compound, the “Skin NK number” value (ear pinna cells; 2.5% PFHxS) was 4.86 ± 0.61 x 10^2, the “Skin Neutrophils frequency” value (ear pinna cells; 2.5% PFHxS) was 0.30 ± 0.05% and the “Skin Neutrophils number” value (ear pinna cells; 2.5% PFHxS) was 1.84 ± 0.33 x 10^2. The Skin macrophage number (ear pinna cells; 5% PFHxS) was “increase”, the “Skin CD4+ frequency” value (ear pinna cells; 5% PFHxS) was 4.51 ± 0.21 % and the “Skin CD4+ number” value (ear pinna cells; 5% PFHxS) was 5.82 ± 0.41 x 10^3. For the same compound, the “Skin CD8+ frequency” value (ear pinna cells; 5% PFHxS) was 0.73 ± 0.09 %, the “Skin CD8+ number” value (ear pinna cells; 5% PFHxS) was 9.37 ± 1.32 x 10^2 and the “Skin CD11b + DCs frequency” value (ear pinna cells; 5% PFHxS) was 1.18 ± 0.05 %. For the same compound, the “Skin CD11b + DCs number” value (ear pinna cells; 5% PFHxS) was 15.10 ± 0.45 x 10^2, the “Skin CD11b- DCs frequency” value (ear pinna cells; 5% PFHxS) was 1.25 ± 0.08 % and the “Skin CD11b- DCs number” value (ear pinna cells; 5% PFHxS) was 16.10 ± 1.39 x 10^2. The “Skin CD45+ frequency” value (ear pinna cells; 5% PFHxS) was 13.48 ± 0.52 %, the “Skin Cellularity” value (ear pinna cells; 5% PFHxS) was 9.56 ± 0.31 x 10^5 and the “Skin Eosinophils frequency” value (ear pinna cells; 5% PFHxS) was 2.68 ± 0.31%. For the same compound, the “Skin Eosinophils number” value (ear pinna cells; 5% PFHxS) was 3.49 ± 0.52 x 10^3, the “Skin NK frequency” value (ear pinna cells; 5% PFHxS) was 0.68 ± 0.04 % and the “Skin NK number” value (ear pinna cells; 5% PFHxS) was 8.76 ± 0.68 x 10^2. For the same compound, the “Skin Neutrophils frequency” value (ear pinna cells; 5% PFHxS) was 1.14 ± 0.37 % and the “Skin Neutrophils number” value (ear pinna cells; 5% PFHxS) was 14.10 ± 4.21 x 10^2.
